Reference: paper PMC3181111 (ACS chemical neuroscience, 2011)

Test system: male C57BL/6J mice
Assay: Mouse tail suspension test
Format: in vivo
Details: 30 minutes, vs water vehicle
How it was run: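 Mice suspended by the tail with adhesive tape from a metal bar 30 cm high. Drugs given i.p. 30 min before testing. Reference inhibitors were in sterile water; test compounds were in DMSO at 2% (0.01 mL/g) or 100% (0.002 mL/g). Immobility time was scored by a blinded observer from 6-min video, n = 7–9, with one-way ANOVA and Tukey posthoc.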

| SMILES | Immobility time in tail suspension test (3 mg/kg i.p.) | Immobility time in tail suspension test (10 mg/kg i.p.) |
| --- | --- | --- |
| CNCCCN1c2ccccc2CCc2ccccc21 [desipramine] | decreased immobility times |  |
| COCCCC/C(=N\OCCN)c1ccc(C(F)(F)F)cc1 [fluvoxamine] |  | decreased immobility times |
